RORA inh – inhibitors of orphan receptor RORA, primary screen, cell-based, luminescence; Nuclear receptor ROR-alpha (Homo sapiens), P35398; CHO-K1 Gal4-RORA LBD luciferase reporter; inhibition, % at 10 µM; 65,000 tested, 0.43% active; AID 561, 2006;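 active means inhibition above the mean of all tested compounds plus 3 SD, cut at about 52% in these data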;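 further: 0% = RORA-transfected cells with DMSO and 100% = mock-transfected cells lacking RORA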
Target sequence (P35398 whole entry, looked up, the tested form may be a part): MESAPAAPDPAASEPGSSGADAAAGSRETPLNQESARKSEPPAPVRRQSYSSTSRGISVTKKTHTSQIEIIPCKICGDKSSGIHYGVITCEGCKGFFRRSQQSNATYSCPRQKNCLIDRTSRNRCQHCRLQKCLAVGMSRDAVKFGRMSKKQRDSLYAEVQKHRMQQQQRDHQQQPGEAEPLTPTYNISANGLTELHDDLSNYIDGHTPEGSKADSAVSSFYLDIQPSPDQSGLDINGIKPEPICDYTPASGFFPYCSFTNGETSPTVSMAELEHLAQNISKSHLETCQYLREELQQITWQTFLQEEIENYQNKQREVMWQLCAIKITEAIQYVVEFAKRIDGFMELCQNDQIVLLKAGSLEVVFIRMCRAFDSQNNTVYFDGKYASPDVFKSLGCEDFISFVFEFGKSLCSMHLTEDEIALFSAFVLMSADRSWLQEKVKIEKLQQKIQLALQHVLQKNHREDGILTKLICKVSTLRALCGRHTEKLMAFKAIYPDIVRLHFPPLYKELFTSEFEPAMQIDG
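Test system: CHO-K1 cells with Gal4-hRORA LBD fusion and pG5-luc reporter | Timing: 20 h compound treatment, 37 °C | Detection: Luminescence from basal luciferase reporter expression | Read-out basis: % inhibition of basal luciferase versus +RORA/-RORA DMSO controls | Repeats: One measurement per compound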
* marks the source's active call; other numbers are inactive results. The sample as a whole holds a higher share of hits than the screen did.

SMILES	RORA inh
O=C(CN(Cc1ccco1)C(=O)CNS(=O)(=O)c1ccc(Cl)cc1)NCc1ccc(F)cc1	8
Cc1ccc(C(=O)CSc2nnc(CNc3ccc(C)cc3C)o2)cc1	-3
Nc1ccc(-c2nc3c(Cl)cc(N)cc3[nH]2)cc1	79*
O=C(Nc1sc2c(c1C(=O)O)CCCCC2)c1ccco1	-62
COc1ccc(CCNC(=O)C2CCCN(S(=O)(=O)c3cccc4nonc34)C2)cc1OC (centres undefined)	3
Cc1cc(C(=O)CN2C(=O)c3ccccc3S2(=O)=O)c(C)n1CC1CCCO1 (centres undefined)	62*
COc1ccc(S(=O)(=O)N2CCC(n3cnc4cc(C(F)(F)F)ccc43)CC2)cc1	18
c1ccc(CN2CCN(c3ncnc4c3[nH]c3ccccc34)CC2)cc1	67*
COc1ccc2oc(=O)c(C(=O)N3CCc4ccccc43)cc2c1	11
c1ccc2c(c1)Cc1cc(CN3CCOCC3)ccc1-2	-68
COc1ccc(CCn2nnnc2C(C(C)C)N2CCN(c3ncccn3)CC2)cc1OC (centres undefined)	-11
Cc1ccc2c(c1)c1ncnc(N3CCC4(CC3)OCCO4)c1n2C	-62
CC1(C)CC(=O)c2cnc(NC(=O)C3CCCC3)nc2C1	-7
CCOC(=O)c1c(N)sc(C(=O)Nc2ccc3c(c2)OCO3)c1C	54*
O=S1(=O)Nc2c(ccc3cccnc23)-c2ccccc21	74*
CC(=O)OC1c2ccccc2C(=O)N1Cc1ccccc1Cl (centres undefined)	4
Nc1nc(Cl)nc2c1ncn2[C@H]1C[C@H](O)[C@@H](CO)O1	69*
CC(C)OC(=O)C(NC(=O)c1ccccc1)=C1CCCCC1	-2
CCN(CC)C(=O)COc1ccc(-c2ccccc2)cc1	-44
CCC(C)c1cc(S(=O)(=O)N2CCOCC2)ccc1OC (centres undefined)	11
CC(=O)Nc1nc2ccc(-c3nc4ccccc4o3)cc2s1	-69
Cc1ccnc(N2CCN(c3c4c(c(C#N)c5nc6ccccc6n35)CCC4)CC2)c1	14
COC(=O)c1ccc(Oc2cc(C)nc(SC)n2)cc1	-58
CC(Sc1ccc2ccccc2n1)C(=O)O (centres undefined)	1
O=C(NCCc1ccc(Cl)cc1)C1CCC(=O)N1C1CCCC1 (centres undefined)	-8
SMILES	RORA inh
CCC(C)C(NC(=O)OC(C)(C)C)C(=O)NC(C(=O)N1CCCC1C(N)=O)C(C)CC (centres undefined)	1
Cn1c(-c2ccccc2)cc2c3no[n+]([O-])c3ccc21	66*
COc1ccc(OC)c(-n2nnnc2SCC(=O)Nc2ccc(C(=O)N3CCCCC3)cc2)c1	-7
COc1cc2ccccc2cc1C(=O)Nc1cccnc1	-77
CCOc1nc(-c2ccccc2)ccc1-c1noc(COC)n1	-3
Cc1ccc2oc(Nc3nc(C)cc(C)n3)nc2c1	-52
O=C(Nc1ccc2c(c1)OCO2)c1cc(C2CC2)on1	-60
Cc1noc(C(=O)Nc2ccc3c(c2)OCO3)c1Cl	-65
Cc1oc2cc3c(C(=O)OCCN(C)C)c(C)oc3cc2c1C(=O)OCCN(C)C	82*
COCCn1c(C)cc(C(=O)COC(=O)c2n[nH]c3ccccc23)c1C	58*
O=C(O)[C@H](Cc1ccccc1)NC(=O)N1CCOCC1	9
COc1ccc(C)cc1-n1nnnc1SCc1nc2ccccc2s1	-50
O=C(Nc1ccccc1)OCc1ccccn1	-60
CC1(C)COCN1S(=O)(=O)c1ccc(C(=O)Nc2nnc(-c3ccc(Cl)s3)o2)cc1	53*
CCN(CC)CCN1C(=O)C(=O)/C(=C(/O)c2ccncc2)C1c1ccccc1F (centres undefined)	4
CCOc1ccccc1C1CC(=O)Nc2cc(OC)c(OC)c(OC)c21 (centres undefined)	6
Cc1ccc(S(=O)(=O)N2CCC(C(=O)N3CCC(C(=O)NCc4cccnc4)CC3)CC2)cc1	10
O=C(Nc1ccc2nc3n(c(=O)c2c1)CCCCC3)c1ccccn1	-54
COCCCN(C(C)=O)c1nc(-c2ccc(OC)cc2)cs1	-84
COCCn1cc(C(=O)NCCCN2CCC(C)CC2)c2c3ccccc3n(C)c2c1=O	-13
Cc1nnc(Sc2nc(Sc3nnc(C)s3)nc(N3CCN(C)CC3)n2)s1	93*
CC1CCc2nc(NC(=O)c3ccco3)sc2C1 (centres undefined)	62*
CCOCCCNCC(=O)N1CCN(S(=O)(=O)c2ccc(C)cc2)CC1	24
CCOC(=O)Cc1cc(=O)n2[nH]c(C)c(-c3ccccc3)c2n1	-6
CC(=O)Nc1ccc(S(=O)(=O)N2CCN(C(=O)N3CCCCCC3)CC2)cc1	3
SMILES	RORA inh
CCOC(=O)c1cc(CC)sc1NC(=O)Cc1ccsc1	6
COc1ccc(NC(=O)CC2Oc3ccccc3NC2=O)cc1 (centres undefined)	10
CC(C)NC(=O)CCNS(=O)(=O)c1ccc(Br)cc1	8
COC(=O)c1cc2c(s1)CS(=O)C2 (centres undefined)	4
COc1ccc(OC)c(NC(=O)CSc2nnnn2-c2ccc3c(c2)OCO3)c1	80*
O=C(O)C1CCN(C(=O)NC2CCCCC2)CC1	10
COCCn1c(C)cc(C(=O)CSc2nnc(C)s2)c1C	68*
Cc1ccc(-c2csc3ncnc(Sc4nnc(CN5CCCCCC5=O)o4)c23)cc1	57*
O=C(C1CCCN(S(=O)(=O)c2cccs2)C1)N1CCN(C2CCCCC2)CC1 (centres undefined)	-19
CC(C)c1ccc(C(=O)CSc2ncn[nH]2)cc1	-53
CCOC(=O)N1CCN(C(=O)C(c2ccccc2)c2ccccc2)CC1	1
Cn1c(Cn2c(=O)sc3ccccc32)nnc1SCC(=O)N1CCc2ccccc21	-17
O=C(CSc1nnnn1-c1ccccc1)Nc1nsc(-c2ccc(Cl)cc2)n1	71*
CCCCn1c(SCC(=O)NCc2ccco2)nnc1-c1ccoc1C	6
O=C(CSC1=NCCS1)Nc1ccnc2ccccc12	73*
CCCCOC(=O)c1[nH]c2c(c1C)C(=O)CC(c1cc(OC)c(OC)c(OC)c1)C2 (centres undefined)	64*
Cc1ccc(-c2nc(CS(=O)(=O)CC(=O)N3CC(C)CC(C)C3)c(C)o2)cc1 (centres undefined)	1
COc1ccc(NC(=O)c2cc3ccccc3o2)cc1	-53
CCOC(=O)C1CCN(C(=O)CNS(=O)(=O)c2ccc(Br)s2)CC1	-10
Cc1ccnc2nc(C(=O)N3CCN(S(=O)(=O)c4ccccc4)CC3)nn12	-14
COC(=O)[C@@H](NC(=O)NCc1ccco1)C(C)C	-7
COC(=O)CSc1nnc2c(C)cc3cc4c(cc3n12)OCCO4	7
COc1cc(C(C)=O)ccc1OCC(=O)c1cc(C)n(C2CC2)c1C	19
CCCc1cc(=O)[nH]c(SCC(=O)Nc2cc3c(cc2C(C)=O)OCO3)n1	1
COC(=O)c1sc2nc(N3CCCCC3)c3c(c2c1N)CC(C)(C)N(C)C3	-1
SMILES	RORA inh
CC1CCN(C(=O)CSc2ccc3nnc(-c4ccccc4)n3n2)CC1	8
c1ccc(CN2CCN(c3nc(-c4ccccc4)nc(-n4ccnc4)n3)CC2)cc1	22
CCOC(=O)c1c(C)c(C(=O)NCc2ccc3c(c2)OCO3)c(C)n1C	6
COc1ccc(CCC(=O)NCc2cnn(C)c2)cc1	10
O=C1Nc2ccccc2OC1CC(=O)N1CCCC1 (centres undefined)	-2
CCC(=O)Nc1c(OC(=O)CC)ccc2c(C)cc(=O)oc12	-3
